CHT block = inhibits the human high affinity choline transporter; CHT-expressing cells, membrane potential dye, choline response; hits give low values; hit rate 0.86% among 310,000; Q9GZV3; B-score at 10 µM;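 active = B-score over 3 SD under the library average, and starting fluorescence ratio not unusually high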;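 also: choline stimulus applied at its EC90 after an EC20 pre-addition; B-score computed on integrated fluorescence ratio after choline addition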
Target sequence (Q9GZV3 whole entry, looked up): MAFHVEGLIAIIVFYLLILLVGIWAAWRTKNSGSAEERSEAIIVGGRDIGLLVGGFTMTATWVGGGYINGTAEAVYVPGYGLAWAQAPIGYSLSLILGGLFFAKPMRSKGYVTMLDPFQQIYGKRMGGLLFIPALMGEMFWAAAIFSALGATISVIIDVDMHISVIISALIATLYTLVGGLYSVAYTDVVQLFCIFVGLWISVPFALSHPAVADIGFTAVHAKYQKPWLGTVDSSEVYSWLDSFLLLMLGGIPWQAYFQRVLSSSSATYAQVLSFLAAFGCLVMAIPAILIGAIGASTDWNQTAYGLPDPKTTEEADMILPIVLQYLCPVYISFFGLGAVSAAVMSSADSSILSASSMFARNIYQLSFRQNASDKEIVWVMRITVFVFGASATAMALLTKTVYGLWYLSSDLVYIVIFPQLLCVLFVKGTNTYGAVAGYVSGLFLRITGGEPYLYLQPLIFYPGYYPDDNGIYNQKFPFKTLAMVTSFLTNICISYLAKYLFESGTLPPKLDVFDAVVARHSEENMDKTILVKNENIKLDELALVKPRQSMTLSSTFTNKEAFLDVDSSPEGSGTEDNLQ
CHT PAM = allosterically activates the human high affinity choline transporter; B-score at 10 µM; CHT-expressing cells, membrane potential dye, choline EC20; hits give high values; LV-AA mutant CHT in HEK293 cells; hit rate 0.49% among 310,000; Q9GZV3;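 active = initial fluorescence not abnormally high and integrated response B-score, plate-corrected, over 3 SD above library mean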
HSF-1 act = increases HSF-1 driven luciferase reporter signal | activation, % at 9 µM | NIH3T3-HGL HSF-1 luciferase reporter, MG132, 8 h; 100% = twice DMSO control signal | hit rate 1.7% among 300,000;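 active = mean replicate activation of at least 50% with a set share of replicates each reaching 50%; inconclusive = only one of those two conditions met; inactive = mean below 50% and too few replicates reaching it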;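 also: 0% = median of the neutral control wells and 100% = twice that signal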
PHOSPHO1 inh = PHOSPHO1 (human) inhibition; recombinant PHOSPHO1, absorbance phosphatase assay; inhibition, % at 13.3 µM; hit rate 1.1% among 290,000; in the data active = inhibition above about 60%
HSF1 inhib = HSF1 inhibition | activity change, negative = inhibition, % at 7.5 µM (by protocol) | hit rate 0.77% among 300,000 | NIH3T3-HGL HSE-luciferase, MG132-induced, luminescence 8 h; hits give low values | AID 2098;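 active = more than half of replicate wells show activity change below -50%, luminescence cut by over half; inconclusive = some wells, but at most half, below -50%; inactive = no replicate well below -50%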;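 also: luciferase reports HSF-1 transcriptional activity via heat shock element; 0% = median of DMSO wells and -100% = zero luminescence signal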
Lipid droplet = modulators of hepatic lipid droplet formation; AML12 mouse hepatocytes, oleate lipid droplets, BODIPY imaging; inhibition, % at 6.5 µM; hit rate 0.4% among 240,000;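 active = lipid droplet intensity inhibited by at least 50%, with more than 500 cells counted; inconclusive = wells with under 300 cells, treated as cytotoxic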
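material = mouse AML12 hepatocyte cell line, fixed after treatment | also added = 100 µM oleic acid challenge | doses = compound at 6.5 µM only | schedule = overnight exposure | technique = Image-based BODIPY and DAPI two-channel analysis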
CHT act confirm = confirmation of human choline transporter (CHT) activators. shares compounds with CHT PAM. CHT-expressing cells, membrane potential dye fluorescence (FDSS); % of choline EC20–EC90 response window; HEK293 expressing CHT LV-AA mutant; choline added at its EC20. activation, % at 10 µM. hit rate 91% among 2,500. AID 504833;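 active = primary screen active, with duplicate mean activation above negative control mean plus 3 SD, cut at about 11% in these data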
HEK293 MP dye = CHT activator counter-screen hit in parental HEK293 cells; shares compounds with CHT PAM; AID 623908; membrane potential dye fluorescence (FDSS); measured after EC20 choline addition; ratio readout change at 10 µM, hits read low; hit rate 62% among 2,500;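 active = duplicate-averaged ratio beyond 3 SD from buffer wells, up or down, though filed actives are nearly all decreases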
The depositor's hits bear a star; i = inactive; ? = inconclusive; / = no result given. In the library only some 4.9% were active in any assay of this set; here they are far more common.

SMILES	CHT block	CHT PAM	HSF-1 act	PHOSPHO1 inh	HSF1 inhib	Lipid droplet	CHT act confirm	HEK293 MP dye
O=C(/C=C/c1ccc2c(c1)OCCCO2)c1ccccc1O	i	i	12.3	2.5	16.1	-4.4	/	/
CCCc1c(CC)c(=N)c2ccccc2n1C	i	7.54*	-10.6	41.2	-13.5	1.1	63.7*	-58.1*
CN(Cc1ccccc1)c1nc2c(c(=O)n(C)c(=O)n2C)n1CCCc1ccccc1	i	8.67*	19.4	3.6	6.2	-2.8	25.4*	i
COc1ccc2c(c1)N1CCN=C1N2C	i	8.9*	6.5	-2.2	-8.0	/	64.8*	-65.2*
COc1ccc(-c2n[nH]c(=S)n2-c2cc(OC)ccc2OC)cc1	i	i	-11.1	-69.2	0.8	8.8	/	/
Cc1ccc2nc(Cl)c(/C=N/n3c(C)nnc3C)cc2c1	i	8.04*	-8.2	4.2	3.8	26.4	42.6*	-53.5*
CCC(=O)NNC(=S)NC(=O)c1ccc(C)cc1	i	i	15.8	36.6	3.9	8.3	/	/
C[C@H](NC(=O)[C@@H]1Cc2ccccc2CN1)C(=O)Nc1ccc2c(c1)OCCO2	i	i	0.9	17.4	-7.1	0.6	/	/
CCOCCCn1c(=NC(C)=O)c(C(=O)OCC)cc2c(=O)n3ccccc3nc21	i	i	-1.0	7.1	-1.0	19.1	17.2*	-41.6*
O=C(C1CCCN(Cc2cccs2)C1)N1CCCCCC1 (configuration not stated)	i	i	-1.9	-3.3	-12.2	/	/	/
CC1C(Br)C(=O)NC(=O)N1Cc1ccccc1 (configuration not stated)	i	i	9.6	32.0	-4.9	-5.9	/	/
COc1ccc2nc(C)cc(N3CCOCC3)c2c1	i	i	-1.3	-3.3	-3.3	-2.1	67.8*	-80.8*
Cc1cc(OC(C)C(=O)NCCCN2CCOCC2)c2c(C)cc(=O)oc2c1 (configuration not stated)	i	i	9.5	27.9	1.6	-3.4	50.4*	-41.2*
C=CCn1c(SCC(=O)c2c(N)n(CCC)c(=O)n(C)c2=O)nnc1-c1ccncc1	i	i	-6.1	-35.4	-0.7	32.8	/	/
CNC(=O)Cn1c(C)cc(=O)c2cccc(C)c21	i	10.5*	5.0	35.7	-12.0	2.3	62.8*	-72.7*
COC(=O)C1=C(C(=O)OC)[C@@H]2N(Cc3ccccc3)c3ccccc3[C@@]23C[C@@H](C(=O)OC)N(C(C)=O)C3=N1	i	i	-5.7	8.9	0.1	-16.4	/	/
Cc1cc(OC(C)C(=O)NCCN2CCOCC2)c2c(C)c(C)c(=O)oc2c1 (configuration not stated)	i	i	9.1	26.3	5.0	-0.7	58.1*	-55.6*
C=CCn1cc(C(=O)OCC)c(=O)c2cc(F)c(F)cc21	i	7*	-3.8	27.4	-6.4	/	47.7*	-55.8*
Cc1c(N(C)C)nc2ccccc2c1N	i	6.99*	5.6	-3.3	-0.9	4.4	52.6*	-57.6*
c1ccc(CN2CCN(c3nc(NCc4ccco4)c4ccccc4n3)CC2)cc1	i	6.44*	12.1	35.6	5.7	-28.8	25.8*	-52.8*
Cc1cccc2nc(-c3cccnc3)c(NCCC(C)C)n12	i	i	44.0	36.7	19.8	-14.9	40.7*	i
COc1ccccc1N=c1oc2cc(O)ccc2cc1C(N)=O	i	i	26.9	20.8	1.2	/	/	/
CN(C)c1ccnc2sc3c(NCC(O)CO)ncnc3c12 (configuration not stated)	i	6.69*	4.7	0.3	0.3	6.1	49.7*	-44.3*
C[n+]1ccccc1/C=C/c1ccc(F)c(F)c1	i	8.29*	1.7	-13.0	6.2	-6.7	58.4*	-64.8*
CN1CCN(Cc2nc3c(c(=O)n(C)c(=O)n3C)n2CCCc2ccccc2)CC1	i	7.99*	8.6	48.5	-0.7	/	48.0*	-36.3*
SMILES	CHT block	CHT PAM	HSF-1 act	PHOSPHO1 inh	HSF1 inhib	Lipid droplet	CHT act confirm	HEK293 MP dye
C[N+](C)(C)CC(=O)N1CCN(c2ccc3ccccc3n2)CC1	i	8.73*	-45.7	26.5	-31.8	-13.9	78.6*	-62.9*
CCOC(=O)c1cnc2ccc(OCC)cc2c1N(C)Cc1ccccc1	i	9.6*	-11.9	-4.0	1.0	-6.2	41.2*	i
COc1ccccc1NS(=O)(=O)c1ccc(NC(C)=O)cc1	i	i	5.9	49.3	2.3	3.6	/	/
CCCCCCCCCCOC(=O)Cn1c(COc2ccccc2OC)[n+](C)c2ccccc21	i	19.3*	19.2	9.2	6.1	-87.6	91.0*	-37.4*
Cc1ccc(-c2nc(NCCN(C)C)c3ccccc3n2)cc1	i	i	26.1	19.0	-5.3	-12.6	/	/
COc1ccc(N)c2c1C(=O)c1ccccc1C2=O	i	7.44*	54.3*	3.1	30.5	0.2	47.9*	-53.9*
Cc1cc(C)cc(NS(=O)(=O)c2ccc(NC(=S)Nc3ccccc3)cc2)c1	i	i	13.0	6.3	9.8	48.3	/	/
COC(=O)c1ccc2c(=O)n(CCCN3CCOCC3)c(=S)[nH]c2c1	i	i	-8.3	-31.9	-3.0	7.2	23.7*	-39.8*
C=CCn1c(-c2ccc(F)cc2)n[nH]c1=S	i	i	-4.0	8.5	-8.0	13.3	/	/
O=C(Nc1ncc2c(n1)-c1ccccc1CC2)c1cccs1	i	i	-34.6	20.3	-17.7	/	/	/
Cc1ccc(N=CC=C2OC(C)(C)C(C)(C)O2)cc1	i	i	20.9	4.7	9.9	10.2	/	/
N#Cc1c(NC(=S)NC(=O)c2ccccc2)sc2c1CCN(CCc1ccccc1)C2	i	i	12.1	14.4	-6.6	14.1	/	/
COc1ccc(C(CCNCc2ccc(OC)c(OC)c2)c2ccc(F)cc2)cc1 (configuration not stated)	i	7.38*	-22.7	24.0	-3.2	11.6	28.0*	i
Cc1ccc(-c2cc3cccc[n+]3cc2-c2ccc(C)cc2)cc1	i	8.16*	6.6	-7.4	-1.8	-29.3	62.6*	-38.6*
O=C(c1ccccc1F)n1c2c(c3ccccc31)CCCC2	i	i	-0.4	22.2	-8.3	-11.3	/	/
CCOC(=O)C1(Cc2ccccc2C(F)(F)F)CCN(Cc2ccon2)CC1	i	6.95*	2.4	23.9	-4.6	-18.4	20.3*	i
CCCn1c(CN2CCN(C(=O)OCC)CC2)nc2cc(NC(=O)CC)ccc21	i	i	-5.6	35.1	-6.9	-4.0	9.8*	i

High-throughput results deposited in PubChem BioAssay by several laboratories.
